Results published in paper PMC11101930 (International Journal for Parasitology: Drugs and Drug …, 2024).
Counter-ions that a name gives are not always drawn. Like-named read-outs stand apart in the source and are kept apart here.

Key:
[1] = Metabolic stability assay in murine liver microsomes; assay type: in vitro ADME; details: for Microsomal stability t1/2: murine liver microsomes, 1 μM, 37 °C
Method in brief: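 Test compound (1 μM) was incubated at 37 °C with mouse liver microsomes (0.5 mg/ml protein) in potassium phosphate buffer, pH 7.4, with 1.0 mM EDTA. Reactions were started with NADPH and quenched with ice-cold acetonitrile every 15 min up to 1 h. Depletion was followed by LC-MS/MS (ESI+, C18) against internal standards. A first-order exponential decay fit gave t1/2, and CLint was derived assuming hepatic blood flow of 90 ml/min/kg.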

S. mansoni = test: In vivo efficacy study in S. mansoni-infected mice; parameters: species or system Schistosoma mansoni; details: single oral gavage, 200 mg/kg (1) or 100 mg/kg (19); for Mean number of worms (SD): 21 days post-dosing
Method in brief: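 Female NMRI mice (three weeks old, acclimatized one week) were each infected with 100 cercariae subcutaneously in the nuchal fold. At day 49 they received one oral gavage of test compound in Tween 80/ethanol (70:30, 10% of volume) plus tap water (sonicated, 35 °C); there were four mice per group and four untreated controls. Mice were killed 21 days post-dosing, and worms from mesenteric veins and liver were sexed, counted, and classed as dead or alive. Worm burden reduction was based on living worms versus controls, with a Kruskal-Wallis test.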

P. falciparum D6 strain = test: Antimalarial activity against P. falciparum D6 strain; assay type: cell-based, Plasmodium falciparum; details: among the 11 compounds most active against adult S. mansoni
adult S. mansoni = test: In vitro screening of adult S. mansoni worms, visual viability scoring; assay type: cell-based; details: Schistosoma mansoni, 72 h, read-out: Adult S. mansoni EC50
Method in brief: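 Adult worms were recovered from mouse mesenteric veins at day 49 post-infection and held in RPMI 1640 with 5% FCS and antibiotics at 37 °C, 5% CO2. Two worm pairs per well were exposed to 40, 30, 20, 10, 7.5, 5, 2.5 or 1 μM test compound, with DMSO (<1%) as control. Viability was scored visually at 24 and 72 h (0–3, 0.5 steps). Duplicates, repeated once. Scores were normalized to vehicle, and EC50 came from a four-parameter sigmoid fit (two-parameter if not applicable).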

[2] = system: newly transformed schistosomula (NTS); test: In vitro screening of newly transformed schistosomula; assay type: cell-based, Schistosoma mansoni; details: 72 h, read-out: NTS EC50
Method in brief: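 Cercariae shed from Biomphalaria glabrata under light for 4 h were mechanically transformed and kept in M199 with 5% FCS, antibiotic mastermix and pen./strep. at 37 °C, 5% CO2. 40–50 larvae per well were exposed to 10, 7.5, 5, 3.75, 2.5, 1 or 0.25 μM test compound, with DMSO (<1%) as control. Viability was scored visually at 24 and 72 h (0–3, 0.5 steps), and the assay was repeated once. Scores were normalized to vehicle, and EC50 came from a four- or two-parameter sigmoid least-squares fit.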

EC50 ([2]; Schistosoma mansoni) | SMILES | EC50 (adult S. mansoni) | also measured
6.23 µM | N=C(NN=Cc1ccc(C(F)(F)F)cc1)NN=Cc1ccc(C(F)(F)F)cc1 [Compound 12, 2,2’-Bis[(4-trifluoromethylphenyl)methylene]carbonimidic Dihydrazide Hydrochloride] | – | –
4.02 µM | Cl.N#Cc1cc(/C=N/NC(=N)N/N=C/c2ccc(OC(F)(F)F)cc2)ccc1F [Compound 77, N'-((E)-3-cyano-4-fluorobenzylidene)-2-((E)-4-(trifluoromethoxy)benzylidene)hydrazine-1-carboximidhydrazide Hydrochloride] | 6.76 µM | half-life at 1 μM ([1]; mouse, liver microsomes, pH 7.4): 4.66 h
1.57 µM | N=C(N/N=C/c1ccnc2ccccc12)N/N=C/c1ccnc2ccccc12 [Compound 64, (E)-N'-((E)-quinolin-4-ylmethylene)-2-(quinolin-4-ylmethylene)hydrazine-1-carboximidhydrazide Hydrochloride] | – | –
4.44 µM | C#CCOc1ccc(/C=N/NC(=N)N/N=C/c2ccc(C(=O)c3ccccc3)cc2)cc1 [Compound 86, N'-((E)-4-benzoylbenzylidene)-2-((E)-4-(prop-2-yn-1-yloxy)benzylidene)hydrazine-1-carboximidhydrazide Hydrochloride] | – | –
1.24 µM | N#Cc1cc(/C=N/NC(=N)N/N=C/c2ccc(Cl)c(C#N)c2)ccc1Cl [Compound 71, N',2-bis((E)-4-chloro-3-cyanobenzylidene)hydrazine-1-carboximidhydrazide Hydrochloride] | – | –
1.66 µM | Cl.N#Cc1cccc(C=NNC(=N)NN=Cc2cccc(C#N)c2)c1 [Compound 21, 2,2’-Bis[(3-cyanophenyl)methylene]carbonimidic Dihydrazide Hydrochloride] | 4.04 µM | Microsomal stability t1/2 [1]: 0.967 h
2.01 µM | N=C(NN=CCc1ccc(OC(F)(F)F)cc1)NN=CCc1ccc(OC(F)(F)F)cc1 [Compound 17, 2,2’-Bis[(4-trifluoromethoxyphenyl)ethylidene]carbonimidic Dihydrazide Hydrochloride] | 4.91 µM | –
2.5 µM | N=C(N/N=C/c1ccc2ccccc2n1)N/N=C/c1ccc2ccccc2n1 [Compound 62, (E)-N'-((E)-quinolin-2-ylmethylene)-2-(quinolin-2-ylmethylene)hydrazine-1-carboximidhydrazide Hydrochloride] | 7.49 µM | –
3.37 µM | N=C(N/N=C/c1ccc(-c2ccc(F)cc2)cc1)N/N=C/c1ccc(-c2ccc(F)cc2)cc1 [Compound 53, (E)-2-((4'-fluoro-[1,1'-biphenyl]-4-yl)methylene)-N'-((E)-(4'-fluoro-[1,1'-biphenyl]-4-yl)methylene)hydrazine-1-carboximidhydrazide Hydrochloride] | – | –
2.7 µM | N=C(N/N=C/c1ccc(Oc2ccc(Cl)cc2)cc1)N/N=C/c1ccc(Oc2ccc(Cl)cc2)cc1 [Compound 59, N',2-bis((E)-4-(4-chlorophenoxy)benzylidene)hydrazine-1-carboximidhydrazide Hydrochloride] | 5.52 µM | –
– | N=C(NN=Cc1ccc(-c2ccccc2)cc1)NN=Cc1ccc(-c2ccccc2)cc1 [Compound 26, 2,2’-Bis[(4-diphenyl)methylene]carbonimidic Dihydrazide Hydrochloride] | – | EC50 ([2]; four- (a) or two-parameter (b) sigmoid fit): 4.43 µM
1.12 µM | N#Cc1cccc(CC=NNC(=N)NN=CCc2cccc(C#N)c2)c1 [Compound 23, 2,2’-Bis[(3-cyanophenyl)ethylidene]carbonimidic Dihydrazide Hydrochloride] | 2.69 µM | –
2.7 µM | COc1cc(OC)c(CC=NNC(=N)NN=CCc2cc(Cl)c(OC)cc2OC)cc1Cl [Compound 37, 2,2’-Bis[(2,4-dimethoxy-5-chlorophenyl)ethylidene]carbonimidic Dihydrazide Hydrochloride] | – | –
3.31 µM | N=C(NN=Cc1ccc(OC(F)(F)F)cc1)NN=Cc1ccc(OC(F)(F)F)cc1 [Compound 16, 2,2’-Bis[(4-trifluoromethoxyphenyl)methylene]carbonimidic Dihydrazide Hydrochloride] | 8.06 µM | –
4.63 µM | N=C(NN=Cc1ccc(OC(F)F)cc1)NN=Cc1ccc(OC(F)F)cc1 [Compound 18, 2,2’-Bis[(4-difluoromethoxyphenyl)methylene]carbonimidic Dihydrazide Hydrochloride] | 5.12 µM | –
2.44 µM | N=C(NN=Cc1ccc(N2CCOCC2)cc1)NN=Cc1ccc(N2CCOCC2)cc1 [Compound 33, 2,2’-Bis[(4-morpholinophenyl)methylene]carbonimidic Dihydrazide Hydrochloride] | 6.45 µM | –
4.51 µM | N=C(N/N=C/c1ccc(Oc2ccc(F)cc2)cc1)N/N=C/c1ccc(Oc2ccc(F)cc2)cc1 [Compound 58, N',2-bis((E)-4-(4-fluorophenoxy)benzylidene)hydrazine-1-carboximidhydrazide Hydrochloride] | 8.59 µM | –
5.71 µM | N=C(NN=Cc1ccc([N+](=O)[O-])cc1)NN=Cc1ccc([N+](=O)[O-])cc1 [Compound 27, 2,2’-Bis[(4-nitrophenyl)methylene]carbonimidic Dihydrazide Hydrochloride] | – | –
3.84 µM | N=C(N/N=C/c1ccc(Oc2ccccc2)cc1)N/N=C/c1ccc(Oc2ccccc2)cc1 [Compound 57, N',2-bis((E)-4-phenoxybenzylidene)hydrazine-1-carboximidhydrazide Hydrochloride] | 7.07 µM | –
0.65 µM | N=C(N/N=C/c1cnc2ccccc2c1)N/N=C/c1cnc2ccccc2c1 [Compound 63, (E)-N'-((E)-quinolin-3-ylmethylene)-2-(quinolin-3-ylmethylene)hydrazine-1-carboximidhydrazide Hydrochloride] | – | –
3.3 µM | N=C(N/N=C/c1cccc([N+](=O)[O-])c1)N/N=C/c1cccc([N+](=O)[O-])c1 [Compound 49, N',2-bis((E)-3-nitrobenzylidene)hydrazine-1-carboximidhydrazide Hydrochloride] | 9.47 µM | –
3.09 µM | N=C(N/N=C/c1cccc(-c2ccccc2)c1)N/N=C/c1cccc(-c2ccccc2)c1 [Compound 52, (E)-N'-((E)-[1,1'-biphenyl]-3-ylmethylene)-2-([1,1'-biphenyl]-3-ylmethylene)hydrazine-1-carboximidhydrazide Hydrochloride] | 7.57 µM | –

SMILES | EC50 ([2]; Schistosoma mansoni) | EC50 (adult S. mansoni) | also measured
Cl.N#Cc1cc(C=NNC(=N)NN=Cc2ccc(F)c(C#N)c2)ccc1F [Compound 1, 2,2’-Bis[(3-cyano-4-fluorophenyl)methylene]carbonimidic Dihydrazide Hydrochloride] | 1.25 µM | 5.46 µM | Microsomal stability t1/2 [1]: 3.1 h; Tolerability in mice (S. mansoni): well tolerated; Mean number of worms (SD) (S. mansoni): 24.3 (4.3); Antimalarial activity in vitro and in vivo (ranking) (P. falciparum D6 strain): most potent antimalarial activity in vitro and in vivo
Cl.N=C(NN=CCc1ccc(OC(F)F)cc1)NN=CCc1ccc(OC(F)F)cc1 [Compound 19, 2,2’-Bis[(4-difluoromethoxyphenyl)ethylidene]carbonimidic Dihydrazide Hydrochloride] | 2.79 µM | 2.78 µM | Tolerability in mice (S. mansoni): well tolerated; Mean number of worms (SD) (S. mansoni): 28.3 (10.6)
